This excerpt belongs to a sample that is enriched for hits.
T cruzi growth-1 = T. cruzi intracellular proliferation inhibitors, primary screen, cell-based, beta-gal Tulahuen parasites, NIH3T3 host, luminescence. T. cruzi beta-gal in NIH3T3, GalScreen luminescence, 90 h. inhibition, % at 8.34 µM. hit rate 5.9% among 77,000;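 active = mean inhibition above about 93%, with at least 55% of replicates each passing it, limit read from the data, passing the limit was not always enough; inconclusive = only one of those two conditions holds; inactive = neither condition holds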
KDM4C inh = inhibitors of GASC-1 (KDM4C) histone demethylase, primary screen, biochemical, single concentration HTS; hit rate 0.15% among 96,000; AID 720574, 2013; inhibition, % at 12.5 µM; Lysine-specific demethylase 4C (Homo sapiens), Q9H3R0; GST-KDM4C 2-372, H3K9me3 peptide, LANCE TR-FRET;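 active = mean replicate inhibition above about 25%, with at least 55% of replicates also reaching it, limit read from the data, passing the limit was not always enough; inconclusive = only one of those two conditions met; inactive = neither condition met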
Target sequence (Q9H3R0 2-372 limits assumed): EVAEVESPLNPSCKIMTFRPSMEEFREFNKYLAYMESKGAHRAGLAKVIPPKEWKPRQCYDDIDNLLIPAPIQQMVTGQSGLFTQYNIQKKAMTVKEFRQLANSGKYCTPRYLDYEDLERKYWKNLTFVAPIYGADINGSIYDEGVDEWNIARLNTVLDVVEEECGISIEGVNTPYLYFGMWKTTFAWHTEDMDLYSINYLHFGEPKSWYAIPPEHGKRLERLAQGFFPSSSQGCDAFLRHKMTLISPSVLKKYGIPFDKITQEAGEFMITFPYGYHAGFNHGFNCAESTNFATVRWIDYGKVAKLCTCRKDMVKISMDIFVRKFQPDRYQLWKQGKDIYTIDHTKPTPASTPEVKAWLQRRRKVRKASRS
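material = GST-tagged GASC-1 (JMJD2C) catalytic fragment, aa 2-372 | amount = enzyme final amount 10 nM | medium = HEPES buffer, pH 7.5, plus ascorbate | also added = H3K9me3 peptide substrate, Fe(II), 2-oxoglutarate | dosing = single dose | times = 30 min demethylation and 1 h detection at room temperature | detection = LANCE TR-FRET | read-out basis = Fall in 671/618 emission ratio as inhibition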
IDH1 R132H inh = inhibitors of IDH1 R132H reductase, primary screen, biochemical, plate reader, single point. Isocitrate dehydrogenase [NADP] cytoplasmic (Homo sapiens), O75874. diaphorase/resazurin fluorescence, 60 min. inhibition, % at 10 µM. hit rate 0.18% among 70,000; in the data active = inhibition above about 34%; inconclusive = no clear call, values can overlap the other calls; inactive = below about 11%
Target sequence (O75874 whole entry R132H): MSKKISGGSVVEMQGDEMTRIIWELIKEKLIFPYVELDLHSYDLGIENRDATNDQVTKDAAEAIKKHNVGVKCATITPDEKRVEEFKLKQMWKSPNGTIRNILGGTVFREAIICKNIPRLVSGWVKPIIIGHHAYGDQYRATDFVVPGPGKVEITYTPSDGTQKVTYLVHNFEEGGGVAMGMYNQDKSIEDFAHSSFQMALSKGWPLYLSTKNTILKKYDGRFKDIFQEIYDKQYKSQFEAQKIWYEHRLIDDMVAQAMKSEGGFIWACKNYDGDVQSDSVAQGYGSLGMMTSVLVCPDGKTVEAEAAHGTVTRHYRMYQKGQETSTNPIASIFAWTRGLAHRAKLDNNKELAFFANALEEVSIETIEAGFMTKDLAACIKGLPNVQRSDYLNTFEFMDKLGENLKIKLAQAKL
T cruzi growth-2 = T. cruzi intracellular proliferation inhibitors, confirmation, cell-based, NIH3T3 host, beta-gal parasite, luminescence, cherry-pick; shares compounds with T cruzi growth-1; hit rate 72% among 5,600; T. cruzi beta-gal in NIH3T3, GalScreen luminescence, 90 h; AID 651739, 2012; inhibition, % at 8.35 µM;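 active = mean replicate inhibition above about 95% and at least 55% of replicates individually reaching it, limit read from the data; inconclusive = only one of the two criteria is met; inactive = neither criterion is met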
T cruzi growth-3 = inhibitors of intracellular T. cruzi replication, confirmation, NIH3T3 host cells, beta-gal parasites, cherry-pick, set 2; shares compounds with T cruzi growth-1; T. cruzi beta-gal in NIH3T3, GalScreen luminescence, 90 h; inhibition, % at 2.09 µM; hit rate 21% among 5,600;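 active = mean inhibition above about 95%, with at least 55% of replicates also reaching it, limit read from the data; inconclusive = meets just one of the two conditions; inactive = meets neither condition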
3T3 cytotox = cytotoxicity in mouse NIH/3T3 fibroblasts, confirmation, cytotoxicity control for T. cruzi proliferation inhibitor project, cell-based, cherry-pick, single point; shares compounds with T cruzi growth-1; NIH/3T3 viability, CellTiter-Glo ATP luminescence, 90 h; cytotoxicity (signal decrease), % at 8.35 µM; hit rate 14% among 5,600;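 active = mean signal decrease across replicates above about 35% based on untreated-well scatter, with enough replicates individually passing, limit read from the data; inconclusive = no rule stated though some were filed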
3T3 cytotox 2 = NIH/3T3 fibroblast cytotoxicity, confirmation, cytotoxicity control, cell-based, cherry-pick, single point, set 2. shares compounds with T cruzi growth-1. NIH/3T3 viability, CellTiter-Glo ATP luminescence, 90 h. inhibition, % at 24.9 µM. hit rate 56% among 5,600. AID 651744, 2012;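 active = mean loss of cell viability signal at or above a set limit, and enough replicates individually reaching it; inconclusive = meets only the mean limit or only the replicate share; inactive = meets neither condition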
Of the large screens only hits and unclear results are named; the others gave an inactive call (follow-up assays come after a bar, where shown).

CC(C)NC(=O)N1[C@@H](C#N)[C@@H](c2ccc(C#CC3CCCC3)cc2)[C@@H]1CO	T cruzi growth-1 105 (no result: IDH1 R132H inh) | T cruzi growth-2 101 | T cruzi growth-3 inactive | 3T3 cytotox inactive | 3T3 cytotox 2 27
C[C@H](CO)N1C[C@H](C)[C@H](CN(C)C(=O)c2ccccc2)Oc2cc(C3=CCCCC3)ccc2S1(=O)=O	T cruzi growth-1 103 | T cruzi growth-2 101 | T cruzi growth-3 inactive | 3T3 cytotox inactive | 3T3 cytotox 2 64
CC(C)NC(=O)N1[C@H](CO)[C@@H](c2ccc(C#CC3CCCCC3)cc2)[C@@H]1C#N	T cruzi growth-1 99 (no result: IDH1 R132H inh) | T cruzi growth-2 inactive | T cruzi growth-3 105 | 3T3 cytotox inactive | 3T3 cytotox 2 105
Cc1ccc(S(=O)(=O)Nc2ccc3c(c2)C(=O)N([C@H](C)CO)C[C@H](C)[C@@H](CN(C)S(=O)(=O)c2ccccc2)OCCCC[C@H](C)O3)cc1	none
C[C@H](CO)N1C[C@H](C)[C@H](CN(C)C(=O)C2CCCCC2)Oc2ncc(Br)cc2C1=O	none (no result: T cruzi growth-1)
C[C@H]1CN([C@@H](C)CO)C(=O)c2cc(C3=CCCC3)cnc2O[C@@H]1CN(C)C(=O)Nc1ccc(C(F)(F)F)cc1	none (no result: IDH1 R132H inh)
C[C@@H]1CN([C@H](C)CO)C(=O)c2cc(C#Cc3ccccc3F)cnc2O[C@H]1CN(C)C(=O)C1CCCCC1	none (no result: T cruzi growth-1)
CN1C(=O)c2cc(NS(=O)(=O)c3ccc(F)cc3)ccc2OC[C@H]2O[C@H](CC(=O)NCC(F)(F)F)CC[C@H]21	none (no result: IDH1 R132H inh)
CCCC#Cc1ccc([C@H]2[C@@H](CO)N(C(=O)C3CCCC3)[C@H]2C#N)cc1	T cruzi growth-1 105 (no result: IDH1 R132H inh) | T cruzi growth-2 116 | T cruzi growth-3 inactive | 3T3 cytotox inactive | 3T3 cytotox 2 28
O=S(=O)(Cc1ccccc1)N1CCCCN2[C@H](CO)[C@H](c3ccc(-c4ccc(F)cc4)cc3)[C@H]2C1	T cruzi growth-1 inconclusive (no result: IDH1 R132H inh) | T cruzi growth-2 inactive | T cruzi growth-3 102 | 3T3 cytotox 64 | 3T3 cytotox 2 104
CCC(=O)N1C[C@@H](C)[C@@H](OC)CN(C)C(=O)c2cc(NC(=O)c3ccccc3)ccc2OC[C@@H]1C	none
CC(C)NC(=O)N1CCCCN2[C@H](CO)[C@@H](c3ccc(C#C[C@@H](C)O)cc3)[C@H]2C1	none (no result: IDH1 R132H inh)
C[C@@H]1CN([C@@H](C)CO)C(=O)c2cc(N(C)C)ccc2O[C@@H](C)CCCCO[C@@H]1CN(C)Cc1ccc(C(F)(F)F)cc1	none
C[C@H](CO)N1C[C@H](C)[C@@H](CN(C)C(=O)Nc2ccc3c(c2)OCO3)Oc2ccc(NC(=O)Nc3ccc(C(F)(F)F)cc3)cc2C1=O	none (no result: IDH1 R132H inh)
C[C@H](CO)N1C[C@H](C)[C@H](CN(C)Cc2cccc(O)c2)OCc2cn(nn2)CCCC1=O	T cruzi growth-1 inconclusive (no result: IDH1 R132H inh) | T cruzi growth-2 inactive | T cruzi growth-3 inactive | 3T3 cytotox inactive | 3T3 cytotox 2 inactive
CNC[C@@H]1OCCCC[C@@H](C)Oc2ccc(NC(=O)c3ccccc3)cc2C(=O)N([C@H](C)CO)C[C@@H]1C	none
CO[C@@H]1CN(C)C(=O)c2cc(NS(=O)(=O)c3cccc(F)c3)ccc2OC[C@@H](C)N(Cc2cc(F)ccc2F)C[C@@H]1C	T cruzi growth-1 99.9 | T cruzi growth-2 114.8 | T cruzi growth-3 inactive | 3T3 cytotox inactive | 3T3 cytotox 2 93.3
COc1c(CO)c(O)cc2c1C(=O)CCC2O (centres undefined)	none (no result: T cruzi growth-1, KDM4C inh)
Cc1noc(C)c1NC(=O)Nc1ccc2c(c1)C(=O)N([C@H](C)CO)C[C@H](C)[C@H](CN(C)C(=O)Cc1ccccc1)OCCCC[C@H](C)O2	T cruzi growth-1 106 (no result: IDH1 R132H inh) | T cruzi growth-2 inactive | T cruzi growth-3 inactive | 3T3 cytotox inactive | 3T3 cytotox 2 inactive
CC(C)NC(=O)N1CCCCN2[C@H](CO)[C@@H](c3ccc(C#Cc4ccccc4)cc3)[C@@H]2C1	T cruzi growth-1 101 (no result: IDH1 R132H inh) | T cruzi growth-2 107 | T cruzi growth-3 inactive | 3T3 cytotox inactive | 3T3 cytotox 2 105
Cc1ccccc1-c1ccc(C2[C@H]3CNC[C@@H]2N3Cc2ccccn2)cc1 (some centres undefined)	none (no result: T cruzi growth-1, IDH1 R132H inh)
CO[C@@H](CN(C)S(=O)(=O)c1ccc(F)cc1)[C@@H](C)CN(Cc1ccccc1Cl)[C@H](C)CO	T cruzi growth-1 107 | T cruzi growth-2 inactive | T cruzi growth-3 inactive | 3T3 cytotox inactive | 3T3 cytotox 2 inconclusive
C[C@H](O)C#Cc1ccc([C@@H]2[C@@H](CO)N3CCCCN(S(=O)(=O)c4ccccc4)C[C@H]23)cc1	T cruzi growth-1 111 (no result: IDH1 R132H inh) | T cruzi growth-2 inactive | T cruzi growth-3 inactive | 3T3 cytotox inactive | 3T3 cytotox 2 inactive
C[C@@H]1CCCCO[C@@H](CN(C)S(=O)(=O)c2ccc(F)cc2)[C@@H](C)CN([C@@H](C)CO)C(=O)c2cc(NC(=O)C3CCCCC3)ccc2O1	none
COCC#Cc1cnc2c(c1)C(=O)N([C@H](C)CO)C[C@@H](C)[C@@H](CN(C)C(C)=O)O2	none
C[C@H]1CCCCO[C@@H](CN(C)C(=O)Nc2ccc(C(F)(F)F)cc2)[C@@H](C)CN([C@@H](C)CO)C(=O)c2cc(NC(=O)Nc3cccc4ccccc34)ccc2O1	none
CC(C)CC#Cc1ccc2c(c1)O[C@@H](CN(C)C(=O)C1CC1)[C@@H](C)CN([C@@H](C)CO)S2(=O)=O	none (no result: IDH1 R132H inh)
CC(C)NC(=O)Nc1ccc2c(c1)C(=O)N([C@H](C)CO)C[C@@H](C)[C@H](CN(C)Cc1ccc(C(F)(F)F)cc1)OCCCC[C@@H](C)O2	none (no result: T cruzi growth-1, IDH1 R132H inh)
CCCN1C[C@H](C)[C@H](OC)CN(C)C(=O)c2cc(NC(=O)NC3CCCC3)ccc2OC[C@@H]1C	none (no result: T cruzi growth-1, IDH1 R132H inh)
C[C@@H]1CCCCO[C@@H](CN(C)CC2CCCCC2)[C@@H](C)CN([C@H](C)CO)C(=O)c2cc(N(C)C)ccc2O1	none
Cc1ccc(S(=O)(=O)Nc2ccc3c(c2)C(=O)N([C@@H](C)CO)C[C@H](C)[C@@H](CN(C)C(=O)Cc2ccccc2)OCCCC[C@@H](C)O3)cc1	T cruzi growth-1 inconclusive | T cruzi growth-2 106.3 | T cruzi growth-3 inactive | 3T3 cytotox inactive | 3T3 cytotox 2 inactive
O=C(Nc1ccccc1)N1CCCCN2[C@H](CO)[C@H](c3ccc(-c4ccccc4F)cc3)[C@H]2C1	none (no result: IDH1 R132H inh)
O=C(C[C@H]1CC[C@H]2[C@@H](COC[C@@H](O)CN2C(=O)c2cnccn2)O1)NCc1ccc(Oc2ccccc2)cc1	none (no result: T cruzi growth-1, IDH1 R132H inh)
C[C@H](CO)N1C[C@H](C)[C@@H](CN(C)C(=O)Nc2ccc(C(F)(F)F)cc2)OCCCC[C@H](C)Oc2ccc(NC(=O)Nc3cccc4ccccc34)cc2C1=O	T cruzi growth-1 101 | T cruzi growth-2 104 | T cruzi growth-3 inactive | 3T3 cytotox inactive | 3T3 cytotox 2 inactive
C[C@@H]1CN([C@@H](C)CO)C(=O)c2cc(C#C[C@@H](C)O)cnc2O[C@H]1CN(C)C(=O)c1ccccc1	none
C[C@H](CO)N1C[C@H](C)[C@@H](CN(C)C(=O)C2CC2)Oc2cc(C#Cc3ccncc3)ccc2S1(=O)=O	T cruzi growth-1 123 (no result: IDH1 R132H inh) | T cruzi growth-2 inactive | T cruzi growth-3 inactive | 3T3 cytotox inactive | 3T3 cytotox 2 62
